# Source: PubChem
# SENP6 block – inhibitors of human SENP6 protease; Recombinant SENP6 catalytic domain, aminoluciferin luminescence; inhibition, % at 10 µM; Q9GZR1; 330,000 tested, 1.8% active;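 active = inhibition above about 50% at the single tested dose, limit read from the data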;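 note: plate controls were DMSO wells with enzyme for no effect and DMSO wells lacking enzyme for full effect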
# SENP1 inh – inhibitors of human SENP1 SUMO protease catalytic domain | recombinant SENP1 catalytic domain, CyPet-SUMO1-YPet FRET cleavage | Q9P0U3 | 360,000 tested, 0.21% active | AID 624204 | inhibition, % at 10 µM;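 active = inhibition at least 30% at 10 µM, raw YFP signal under a set limit, fluorescence ratio 0.5 to 1.5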;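 note: 0% = enzyme with DMSO and 100% = no enzyme wells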
# Target sequence (Q9P0U3 419-644 limits assumed): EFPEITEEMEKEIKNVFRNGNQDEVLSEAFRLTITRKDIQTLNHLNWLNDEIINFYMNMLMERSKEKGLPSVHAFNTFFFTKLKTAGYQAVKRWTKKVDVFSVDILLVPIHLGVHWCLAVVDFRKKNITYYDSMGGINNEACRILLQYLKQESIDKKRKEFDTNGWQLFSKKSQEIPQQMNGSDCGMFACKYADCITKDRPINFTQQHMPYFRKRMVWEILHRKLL
#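 Assay system: hSENP1 catalytic domain, recombinant. Amount: SENP1 enzyme, 20 pM final. Schedule: 50 min reaction, RT, dark. Technique: FRET, CFP and YFP emission. Control set: no-enzyme wells low, DMSO-plus-enzyme wells high control.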
# SENP8 block-1 – blocks human SENP8 cleavage of Nedd8 substrate | 360,000 tested, 0.64% active | Q96LD8 | recombinant SENP8, Nedd8 substrate fluorescence | inhibition, % at 20 µM; in the data active = inhibition mostly above about 40%, no sharp cut-off; inactive = mostly below about 27%
# Target sequence (Q96LD8 whole entry, looked up): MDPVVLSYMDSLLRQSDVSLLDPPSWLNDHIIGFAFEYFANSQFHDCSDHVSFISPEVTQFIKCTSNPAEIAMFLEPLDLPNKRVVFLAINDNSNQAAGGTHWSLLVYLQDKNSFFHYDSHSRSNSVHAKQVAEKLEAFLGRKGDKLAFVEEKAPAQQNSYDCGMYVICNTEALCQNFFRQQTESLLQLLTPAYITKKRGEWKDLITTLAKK
# SENP8 block-2 – inhibitors of human SENP8 protease. 330,000 tested, 1.2% active. inhibition, % at 10 µM. Q96LD8. purified SENP8, Z-RLRGG-aminoluciferin cleavage, luminescence; in the data active = inhibition above about 50%
# SENP7 block – blocks the human protease SENP7 | Q9BQF6 | AID 434973 | 330,000 tested, 1.5% active | inhibition, % at 5 µM | recombinant SENP7, Z-RLRGG-aminoluciferin luminescence, 40 min;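 active = inhibition above about 50% at the single test dose, limit read from the data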;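 note: plate controls were DMSO with enzyme for no effect and no enzyme buffer wells for full effect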
# SENP8 confirm – confirmation of human SENP8 protease inhibitors. shares compounds with SENP7 block. Recombinant SENP8, Z-RLRGG-aminoluciferin luminescence, 60 min. inhibition, % at 12.5 µM. 6,200 tested, 40% active. AID 488912;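 active = mean inhibition across replicates above about 50%, limit read from the data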
# SENP6 confirm – confirmation of human SENP6 protease inhibitors; 6,200 tested, 58% active; recombinant SENP6, Z-RLRGG-aminoluciferin luminescence; AID 488915; inhibition, % at 12.5 µM; shares compounds with SENP7 block
# SENP7 confirm – human SENP7 inhibition, confirmed | shares compounds with SENP7 block | recombinant SENP7, Z-RLRGG-aminoluciferin luminescence, 40 min | inhibition, % at 12.5 µM | 6,200 tested, 69% active | AID 488917
# Casp3 select – caspase-3 inhibition (SENP selectivity assay); inhibition, % at 12.5 µM; shares compounds with SENP7 block; AID 488918; 6,200 tested, 60% active; purified caspase-3, Z-DEVD-aminoluciferin luminescence, 60 min;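 active = mean inhibition above about 50%, limit read from the data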;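 note: plate controls were enzyme with DMSO for no effect and wells without caspase-3 for full effect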
# Target sequence (P42574 28-227 limits assumed): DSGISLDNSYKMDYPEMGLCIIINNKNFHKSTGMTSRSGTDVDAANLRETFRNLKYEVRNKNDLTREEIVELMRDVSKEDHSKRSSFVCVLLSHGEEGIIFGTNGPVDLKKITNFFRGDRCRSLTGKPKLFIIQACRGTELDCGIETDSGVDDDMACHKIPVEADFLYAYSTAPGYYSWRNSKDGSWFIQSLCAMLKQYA
# Luc interf – luminescence interference (SENP counter-screen) | shares compounds with SENP7 block | Pre-incubated SENP8/Z-RLRGG-aminoluciferin, luciferase luminescence interference | inhibition, % at 12.5 µM | 6,200 tested, 39% active;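 active = mean inhibition above about 50% when retested at one dose, limit read from the data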;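 note: plate controls were DMSO wells with completed reaction for no effect and substrate without enzyme for full effect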
# An asterisk follows results filed as active; i = inactive; nt = no result shown. This is a sample that favours compounds with a hit; in the whole collection about 2.5% have one here.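 Rule for the calls, unless noted: active = mean inhibition above about 50% in the one-dose retest (limit read from the data); inactive = the rest.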
SMILES,SENP6 block,SENP1 inh,SENP8 block-1,SENP8 block-2,SENP7 block,SENP8 confirm,SENP6 confirm,SENP7 confirm,Casp3 select,Luc interf
CCOC(=O)c1ccc2nc(NC(=O)c3ccco3)sc2c1,93*,-149,i,85*,90*,6,46,78*,51*,12
Brc1ccccc1-n1nnc(-c2nccs2)n1,61*,2,16,55*,56*,46,45,79*,66*,65*
CCOC(=O)c1ccccc1NC(=O)/C=C/C(=O)O,-27,2,-176,1,-1,nt,nt,nt,nt,nt
O=C(N/N=C/c1cccnc1)c1ccc2ccccc2c1O,5,-1,-229,-3,-2,nt,nt,nt,nt,nt
O=C(O)COc1ccccc1/C=N/NC(=O)CSc1nnc(-c2ccc(Cl)cc2)n1C1CCCCC1,-1,2,-15,-3,2,nt,nt,nt,nt,nt
COc1cccc(NC(=O)c2ccc3snnc3c2)c1,64*,-1,33,48,58*,56*,52*,84*,75*,64*
Cc1ccc(N=C/C(C(=O)C(F)(F)F)=C(\O)c2ccco2)cc1Cl,68*,-22,-246,37,59*,-6,0,39,18,54*
CCOc1ccc(NC(=O)c2cccc(NC(=O)c3ccccc3)c2)cc1,-8,0,-3,-8,6,nt,nt,nt,nt,nt
CCOC(=O)c1c(/N=C/c2cccc([N+](=O)[O-])c2O)sc(C)c1C,-15,11,10,-5,13,nt,nt,nt,nt,nt
COc1cccc(C(=O)/C=C/Nc2cccc(O)c2)c1,96*,-57,-78,95*,100*,99*,100*,103*,98*,98*
COC(=O)c1ccsc1NC(=O)CCc1ccccc1,88*,3,2,87*,87*,90*,91*,100*,91*,66*
O=C(Nc1ccon1)c1ccc(Br)s1,-17,3,0,-17,-17,nt,nt,nt,nt,nt
COc1ccc(OCC(O)CN2CCNCC2)cc1 (stereo unspecified),-3,2,11,2,-3,nt,nt,nt,nt,nt
CCOC(=O)C1(CC2CCCCO2)CCN(S(=O)(=O)c2c(C)nn(C)c2C)CC1 (stereo unspecified),-21,2,3,0,-11,nt,nt,nt,nt,nt
Cc1ccc(NC(=O)COC(=O)c2ccc(-n3cccn3)cc2)cc1C,14,-10,-14,9,-4,nt,nt,nt,nt,nt
COc1ccc(/C=C2\CCC(C3CCCC3)C2=O)cc1OC (stereo unspecified),12,-7,17,-5,1,nt,nt,nt,nt,nt
Cc1ccc(C)c(N2C(=O)C3C4C=CC(CC4)C3C2=O)c1 (stereo unspecified),-6,3,16,-5,4,nt,nt,nt,nt,nt
COc1ccc(N=C2C(=Nc3ccc(OC)cc3)N(c3ccc(OC)cc3)C(=S)N2C(=O)c2ccc(OC)cc2)cc1,-3,2,20,2,6,nt,nt,nt,nt,nt
O=C(/C=C/c1ccccc1)Nc1ccc2c(c1)OCCO2,74*,3,11,67*,75*,74*,71*,88*,65*,75*
Cc1ccc(C(=O)N2CCN(S(=O)(=O)c3ccc(C)c([N+](=O)[O-])c3)C2)cc1,-7,3,6,-1,1,nt,nt,nt,nt,nt
CCOc1ccccc1N1CC(C(=O)Nc2cc(S(C)(=O)=O)ccc2Cl)CC1=O (stereo unspecified),-8,2,-1,7,1,nt,nt,nt,nt,nt
CC(C)c1ccc(Nc2ncccc2C(=O)O)cc1,95*,4,10,95*,98*,6,6,10,3,4
Cc1ccn2c(C(=O)c3ccc(Cl)cc3)cnc2c1,70*,-1,-24,31,52*,28,34,70*,62*,48
N/C(=N\OC(=O)c1ccc(Cl)cc1)c1ccn[nH]1,73*,4,10,58*,79*,80*,77*,92*,87*,83*
O=S(=O)([N-]c1nc2ccccc2nc1-[n+]1ccc(CCCc2ccccc2)cc1)c1cccs1,-9,-43,18,-11,-6,nt,nt,nt,nt,nt
SMILES,SENP6 block,SENP1 inh,SENP8 block-1,SENP8 block-2,SENP7 block,SENP8 confirm,SENP6 confirm,SENP7 confirm,Casp3 select,Luc interf
c1cc2c3c(cccc3c1)C(N1CCOCC1)=N2,76*,-37,-61,45,11,9,6,3,1,1
CCOc1ccc2nc(NC(=O)c3ccco3)sc2c1,97*,0,-238,92*,97*,93*,98*,102*,96*,83*
Cc1cccc(CSc2cn(CC(=O)N3CCOCC3)c3ccccc23)c1,65*,1,19,72*,74*,87*,87*,96*,70*,59*
Oc1c(Cl)cc(Cl)cc1C=Nc1ccc(N2CCOCC2)cc1,21,-20,-12,3,-4,nt,nt,nt,nt,nt
COc1cccc2sc3cc(C#CC4(O)CCCCC4)ccc3c(=O)c12,22,-44,-159,30,23,nt,nt,nt,nt,nt
NC(=O)c1ccc[n+]([C@H]2O[C@@H](COP(=O)([O-])OP(=O)(O)OC[C@H]3O[C@@H](n4cnc5c(N)ncnc54)[C@H](O)[C@@H]3O)[C@H](O)[C@@H]2O)c1,6,1,2,-2,1,nt,nt,nt,nt,nt
c1ccc(-c2cnc(-c3ccccc3)nc2)cc1,73*,1,3,62*,90*,11,17,7,9,8
Cc1ccc(-c2cn(-c3ccccc3F)c(=S)[nH]2)cc1,-7,-1,11,-4,6,nt,nt,nt,nt,nt
N=C(CC1CC(=O)NC(=O)C1)C1=C(O)CCCC1=O,-5,0,11,-3,1,nt,nt,nt,nt,nt
COc1ccc2nc(SCC(C)=O)c(C#N)cc2c1,69*,45,-52,61*,60*,0,72*,92*,72*,52*
CC(=O)c1ccc(N2CCN(C(=O)CCC(=O)Nc3ccc4nc(N5CCN(C)CC5)cc(C)c4c3)CC2)cc1,4,1,-323,7,-5,nt,nt,nt,nt,nt
CCOc1ccccc1NC(=O)Nc1ccc2c(c1)CCC2,69*,2,11,47,53*,53*,68*,87*,36,48
CC(=O)N1CCN(Cc2cc(=O)oc3cc(C)cc(C)c23)CC1,nt,2,16,nt,nt,nt,nt,nt,nt,nt
COc1cccc2sc3cc(NCc4ccc5c(c4)OCO5)ccc3c(=O)c12,11,-63,-487,14,58*,2,2,3,15,12
Clc1ccccc1-c1nnc(-c2cccs2)o1,81*,4,-140,72*,80*,75*,74*,92*,79*,55*
